Reference: ChEMBL document CHEMBL2407057, “Structural variations on antitumour agents derived from bisacylimidoselenocarbamate. A proposal for structure-activity relationships based on the analysis of conformational behaviour” (Eur J Med Chem, 2013)

Tests used:
[1] = Prodrug activation assessed as induction of NaBH4-induced DiMeDiSe release at 60 mM after 8 hrs by head space gas chromatography mass spectrometry analysis; settings: 60000 µM
Outline: (§1)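 Compounds dissolved at 60 mM in 5% DMSO/H2O and held at room temperature in sealed vials. Headspace sampled at 8, 16 and 24 h for HS-GC–MS on an HP-5MS column with helium carrier at 1 mL/min, 50:1 split, and EI at 70 eV. SCAN mode was used to set SIM for MeSeH (tR 1.5 min) and DiMeDiSe (tR 2.9 min). Read-out was peak area.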

[2] = Prodrug activation assessed as induction of NaBH4-induced MeSeH release at 60 mM after 8 hrs by head space gas chromatography mass spectrometry analysis; settings: 60000 µM; outline: as §1
[3] = Prodrug activation assessed as induction of NaBH4-induced […] release at 60 mM after 24 hrs by head space gas chromatography mass spectrometry analysis; settings: 60000 µM; outline: as §1
[4] = Prodrug activation assessed as induction of NaBH4-induced […] release at 60 mM after 16 hrs by head space gas chromatography mass spectrometry analysis; settings: 60000 µM; outline: as §1
HT-29 = assay: Cytotoxicity against human HT-29 cells after 72 hrs by MTT assay; assay type: functional; settings: HT-29, 72 h; for GI50: read-out: pGI50 (converted)
MCF7 = assay: Cytotoxicity against human MCF7 cells after 72 hrs by MTT assay; assay type: functional; settings: MCF7, 72 h; for GI50: read-out: pGI50 (converted)

Row | Compound | Drug metabolism [1] | Drug metabolism [2] | Drug metabolism [3] | Drug metabolism [4] | TGI (HT-29) | GI50 (MCF7) | GI50 (HT-29) | CC50 (MCF7; read-out: LC50 (the source's name))
1 | C[Se]/C(=N\C(=O)c1ccco1)NC(=O)c1ccco1 | Active | Active | Active | Active |  |  |  | 
2 | C[Se]/C(=N\C(=O)c1cccs1)NC(=O)c1cccs1 | Active | Not Active | Active | Active |  |  |  | 
3 | C[Se]/C(=N\C(=O)c1sccc1Cl)NC(=O)c1sccc1Cl | Active | Active |  |  | 38.8 µM |  |  | 
4 | C[Se]/C(=N\C(=O)c1csc([N+](=O)[O-])c1)NC(=O)c1csc([N+](=O)[O-])c1 | Not Active | Active |  |  |  |  |  | 
5 | C[Se]/C(=N\C(=O)c1ccno1)NC(=O)c1ccno1 | Active | Not Active |  |  |  |  |  | 
6 | C[Se]/C(=N\C(=O)c1cc2ccccc2s1)NC(=O)c1cc2ccccc2s1 | Not Active | Not Active |  |  | 40.1 µM | 5070 nM | 5620 nM | 
7 | C[Se]/C(=N\C(=O)c1ccc2c(c1)OCO2)NC(=O)c1ccc2c(c1)OCO2 | Not Active | Not Active |  |  |  | 990 nM | 530 nM | 
8 | C[Se]/C(=N\C(=O)c1cnc2ccccc2c1)NC(=O)c1cnc2ccccc2c1 | Not Active | Not Active | Active | Active |  | 660 nM | 200 nM | 
9 | C[Se]/C(=N\C(=O)c1cc(-c2ccccc2)nc2ccccc12)NC(=O)c1cc(-c2ccccc2)nc2ccccc12 | Not Active | Not Active |  |  | 32.6 µM | 490 nM | 460 nM | 
10 | C[Se]/C(=N\C(=O)c1c2ccccc2nc2ccccc12)NC(=O)c1c2ccccc2nc2ccccc12 | Not Active | Not Active | Active | Active | 64 µM | 73900 nM | 7630 nM | 
11 | CC[C@@]1(O)C(=O)OCc2c1cc1n(c2=O)Cc2cc3ccccc3nc2-1 [CAMPTOTHECIN] |  |  |  |  | 0.79 µM |  |  | 
12 | COc1cccc2c1C(=O)c1c(O)c3c(c(O)c1C2=O)C[C@@](O)(C(=O)CO)C[C@@H]3O[C@H]1C[C@H](N)[C@H](O)[C@H](C)O1 [DOXORUBICIN] |  |  |  |  | 6.31 µM |  |  | 
13 | CN(Cc1cnc2nc(N)nc(N)c2n1)c1ccc(C(=O)N[C@@H](CCC(=O)O)C(=O)O)cc1 [METHOTREXATE] |  |  |  |  |  |  |  | > 100 µM
14 | CC(=O)O[C@H]1C(=O)[C@@]2(C)[C@H]([C@H](OC(=O)c3ccccc3)[C@]3(O)C[C@H](OC(=O)[C@H](O)[C@@H](NC(=O)c4ccccc4)c4ccccc4)C(C)=C1C3(C)C)[C@]1(OC(C)=O)CO[C@@H]1C[C@@H]2O [PACLITAXEL] |  |  |  |  | 0.2 µM |  |  | 
